Hits are enriched below; roughly 2.3% of the tested compounds scored in any of these assays.
Rpn11 block: Rpn11 (PSMD14) deubiquitinase inhibitors, primary screen, biochemical, fluorescence polarization, uHTS. inhibition, % at 20 µM. human 26S proteasome, Ub4-pepOG fluorescence polarization; 20S core pre-blocked with epoxomicin. actives 0.59% (n = 360,000). 26S proteasome non-ATPase regulatory subunit 14 (Homo sapiens), O00487. AID 588493, 2011;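 active means inhibition at 20 µM, scaled to each plate's controls, above about 33%, limit read from the data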
Target sequence (O00487 whole entry, looked up): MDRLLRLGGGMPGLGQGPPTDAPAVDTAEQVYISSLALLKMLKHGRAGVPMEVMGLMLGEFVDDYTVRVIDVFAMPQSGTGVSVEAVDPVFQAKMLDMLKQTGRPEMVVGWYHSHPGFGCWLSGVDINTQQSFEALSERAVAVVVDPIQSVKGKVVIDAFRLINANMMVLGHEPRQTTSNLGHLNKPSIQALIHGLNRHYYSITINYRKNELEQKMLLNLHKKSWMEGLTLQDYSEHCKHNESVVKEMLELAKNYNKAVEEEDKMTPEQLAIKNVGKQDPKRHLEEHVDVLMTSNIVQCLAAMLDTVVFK
DNMT1 inh: human DNMT1 methyltransferase inhibitors, primary screen, biochemical, molecular beacon, fluorescence, HinP1I cleavage, uHTS | DNA (cytosine-5)-methyltransferase 1 (Homo sapiens), P26358 | inhibition (reported as % activation of signal), % at 10 µM | actives 0.83% (n = 360,000); in the data active means inhibition above about 50%
LMPTP block: LMPTP phosphatase inhibitors, primary screen, biochemical, fluorescence intensity, uHTS; Low molecular weight phosphotyrosine protein phosphatase (Homo sapiens), P24666; recombinant LMPTP-A, OMFP fluorogenic substrate; inhibition, % at 20 µM; actives 0.22% (n = 360,000); AID 651560, 2012;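 active means compounds that cut the enzyme signal by at least half of the control window in the single-dose screen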;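 further: plate controls were DMSO wells with enzyme plus substrate for no effect and substrate without enzyme for full effect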
Target sequence (P24666 whole entry, looked up): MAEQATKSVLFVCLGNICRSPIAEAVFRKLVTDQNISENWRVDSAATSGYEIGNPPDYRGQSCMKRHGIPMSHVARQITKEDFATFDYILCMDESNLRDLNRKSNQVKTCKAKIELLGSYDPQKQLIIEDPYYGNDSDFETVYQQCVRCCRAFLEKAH
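Test system: LMPTP-A phosphatase enzyme; input: 0.625 nM LMPTP-A final; reagent: OMFP substrate, 400 µM final; compound dosing: 20 µM single dose, 3% DMSO; incubation: 50 min dark incubation at room temperature; measured by: endpoint fluorescence intensity from OMFP dephosphorylation; measure: % inhibition relative to no-enzyme and uninhibited control wells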
SUMO1 PPI mod: modulators of SUMO1 protein-protein interactions, primary screen, biochemical, uHTS; Small ubiquitin-related modifier 1 (Homo sapiens), P63165; SUMO1 binding to a labelled peptide, TR-FRET, 1 h; actives 0.33% (n = 360,000); inhibition, % at 20 µM; in the data active means inhibition above about 37%
Target sequence (P63165 whole entry, looked up): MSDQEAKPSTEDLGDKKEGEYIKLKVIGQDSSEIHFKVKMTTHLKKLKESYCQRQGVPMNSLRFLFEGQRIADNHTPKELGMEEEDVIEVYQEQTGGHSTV
STEP block: STEP phosphatase inhibitors, primary screen, biochemical, fluorescence intensity, uHTS; Tyrosine-protein phosphatase non-receptor type 5 (Homo sapiens), P54829; recombinant STEP, OMFP fluorogenic substrate; inhibition, % at 20 µM; actives 0.25% (n = 360,000); AID 588621, 2011;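 active means inhibition at 20 µM, scaled per plate between control wells, above about 37%, limit read from the data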;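 further: 0% = DMSO with enzyme and substrate and 100% = substrate only without enzyme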
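medium = Bis-Tris buffer pH 6.0, 2.5 mM DTT, 0.005% Tween 20 | test system = STEP (striatal-enriched tyrosine phosphatase) enzyme, cell-free | measure = normalized % inhibition | compound dosing = 20 µM, 1% DMSO | also added = 25 µM OMFP | schedule = reaction 20 min, ambient temperature | measured by = fluorescence read at 480 nm ex / 540 nm em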
Scp-1 inhibitor: Scp-1 phosphatase inhibitors, primary screen, biochemical, colorimetric, uHTS. Recombinant Scp1, phosphopeptide, malachite green phosphate absorbance. inhibition, % at 20 µM. actives 0.88% (n = 340,000). AID 493091, 2011;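 active means inhibition above about 50% at 20 µM, limit read from the data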;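 further: plate controls were DMSO wells with enzyme for no effect and wells lacking enzyme for full effect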
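Incubation: 45 min enzyme reaction at room temperature / System: truncated SCP-1 phosphatase (76-261aa) / Reagent: Phospho 17-mer peptide substrate / Buffer or medium: Acidic Tris acetate buffer with magnesium and detergent / Signal: absorbance at 630 nm / Doses: one concentration, 20 µM, with 1.0% DMSO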
Beacon interf DR: spectral interference with molecular beacon fluorescence, dose response, artefact control for DNMT1 inhibitor project, biochemical, fluorescent molecular beacon; shares compounds with DNMT1 inh; spectral interference counter-screen; IC50, µM; 200 tested, under 10 active; AID 602382, 2012; call rule not given here
DNMT1 inh conf: DNMT1 methyltransferase inhibitor retest, confirmation, biochemical, molecular beacon, fluorescence, single concentration. inhibition, % at 10 µM. shares compounds with DNMT1 inh. actives 8% (n = 2,300). DNMT1 molecular beacon HinP1I cleavage;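 active means average inhibition of at least 30% in the single-concentration confirmation test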
DNMT1 interf: beacon fluorescence artifact counter-screen | activation (fluorescence interference), % at 10 µM | shares compounds with DNMT1 inh | actives 1% (n = 2,300) | DNMT1 molecular beacon spectral interference counterscreen, fluorescence 485/520 | AID 602387;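 active means activation of at least 30% at 10 µM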;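 further: DNMT1 catalytic domain with a HinP1I cleavage step and a FAM/dabcyl DNA beacon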
Starred values were filed as active, the others as inactive; . = no result given.

SMILES	Rpn11 block	DNMT1 inh	LMPTP block	SUMO1 PPI mod	STEP block	Scp-1 inhibitor	DNMT1 inh conf	DNMT1 interf	others
COc1ccc(-c2cc(C(F)(F)F)nc(SCCC(=O)N3CCN(C)CC3)n2)cc1	0	0	-1	2	-2	-9	.	.
Cc1sc2ncnc(NC(C)C(=O)O)c2c1C (centres undefined)	9	55*	0	1	-2	1	1	-3
COc1cccc(/C=N/NC(=O)CCc2n[nH]c(=O)[nH]c2=O)c1O	-5	5	-1	0	-1	-7	.	.
O=C(c1ccc2c3c(cccc13)CC2)C1CCCN(C(=O)c2cccnc2)C1 (centres undefined)	4	-6	0	-16	1	-2	.	.
NCCCC[C@@H]1NC(=O)[C@H](CCC(=O)O)NC(=O)c2cc([N+](=O)[O-])cc(I)c2SC[C@@H](C(=O)NCC(N)=O)NC1=O	7	17	-1	-33	-1	8	.	.
CCN(CC)CCN1C(=O)c2oc3ccccc3c(=O)c2C1c1cccc(Br)c1 (centres undefined)	7	-2	-2	-1	3	-7	.	.
Fc1ccc(CNc2ccc(N3CCN(Cc4ccccc4)CC3)cc2)cc1	-6	62*	2	-1	2	6	1	4
O=C(NCc1ccco1)c1nc2nc(-c3cccs3)cc(C(F)(F)F)n2n1	-9	56*	1	7	0	21	6	6
CN(C)/C=C/C(=O)c1ccc(Br)cc1	8	0	0	-4	-1	-6	.	.
COc1ccc(NS(=O)(=O)c2cccc(C(=O)NN=Cc3ccc(OC)c(O)c3)c2)cc1	-1	-10	0	-4	-3	0	.	.
O=C(Nc1ccc(N2CCOCC2)cc1N1CCOCC1)c1ccc(Br)cc1	-4	-4	-1	6	0	4	.	.
COCCSc1ccccc1C(=O)N1CCCC(C)C1 (centres undefined)	-3	85*	0	6	0	-11	0	3
CC(=O)Oc1cccc(/C=c2\sc3nc(-c4ccco4)nn3c2=O)c1	13	61*	-1	26	2	14	2	2
Cc1ccccc1-c1csc(C(O)c2ccc(F)c(F)c2)n1 (centres undefined)	-1	3	2	2	-3	.	.	.
O=C1N(Cc2cccc(Cl)c2)C[C@@H]2C[C@@H](c3cccn3-c3cccnc3)N3CCC[C@@]123	-6	78*	2	2	5	0	2	2
O=C(CN1C(=O)c2ccccc2C1=O)Nc1ccc(S(=O)(=O)N2CCOCC2)cc1	-3	1	0	-2	5	-7	.	.
O=C(O)c1cccc(-n2cccc2C=C2C(=O)c3ccccc3C2=O)c1	3	49	3	4	9	31	.	.
CCN(CC)CCNc1nc2cc(OC)c(OC)cc2c2nc(-c3ccccc3)nn12	-13	67*	4	12	4	-7	26	-4	Beacon interf DR=>99
CC1(OC(=O)CCc2ccccc2)C(=O)C=C2C=C3CCCN3C=C2C1=O (centres undefined)	-46	77*	5	2	7	8	2	0
COCCNC(=O)c1onc(CSc2cc(C)cc(C)c2)c1C(=O)NCCOC	-1	-1	0	2	1	1	.	.
COC1=C(N)C(=O)c2nc(C)ccc2C1=O	-17	78*	3	0	2	34	53*	-7	Beacon interf DR=>99
C=CCn1c(SCC(=O)c2[nH]c(C)c(C(=O)OCC)c2C)nc2scc(-c3ccccc3)c2c1=O	-2	57*	1	-4	4	-10	1	2
CC(=O)c1sc(NC(=O)c2ccc(Cl)cc2)nc1C	-2	9	0	-11	0	-5	.	.
O=C(O)c1ccccc1C(=O)NCCCCCCNC(=O)c1ccccc1C(=O)O	-3	1	-5	-3	0	-6	.	.
CC(C)Cn1c(N)c(C(=O)NCC2CCCO2)c2nc3ccccc3nc21 (centres undefined)	24	74*	19	39	4	-4	10	1
SMILES	Rpn11 block	DNMT1 inh	LMPTP block	SUMO1 PPI mod	STEP block	Scp-1 inhibitor	DNMT1 inh conf	DNMT1 interf	others
CN(Cc1ccccc1)c1ccc(C(CC(N)=O)NC(=O)Cc2ccc(Br)cc2)cc1[N+](=O)[O-] (centres undefined)	8	80*	2	4	4	-6	-4	-4
O=C(O)c1ccc2c(c1)C1C=CCC1C(c1cc3c(cc1Br)OCO3)N2 (centres undefined)	-2	12	5	10	-3	14	.	.
O=C(COC(=O)Cc1ccc(Br)cc1)Nc1ccc(Cl)cn1	0	-2	1	5	-2	-9	.	.
Cc1cccc(OCC(=O)Nc2ccc(N3CCCC3)cc2)c1C	5	59*	3	-26	3	-7	21	-5	Beacon interf DR=>99
COC1=C(Br)C(=O)c2nc(C)ccc2C1=O	-25	83*	4	16	3	.	41*	-8	Beacon interf DR=>99
O=C(NCCOc1ccc(F)cc1)C1CCC(=O)N(CCc2ccccn2)C1 (centres undefined)	-9	-9	0	0	2	-5	.	.
Cc1ccc2nc(NC(=O)C3CCN(S(=O)(=O)c4cc([N+](=O)[O-])ccc4Cl)CC3)sc2c1	-20	60*	4	3	0	64*	2	-3
CC(C)NC(=O)c1sc2nc(-c3cccs3)cc(-c3cccs3)c2c1N	.	.	.	.	.	0	.	.
O=C(COC(=O)C1CC2C=CC1C2)NCc1ccc(F)cc1 (centres undefined)	-4	-2	-1	1	1	-7	.	.
CCC(=O)N1CCc2cc(S(=O)(=O)N3CCN(c4ccccc4)CC3)ccc21	-1	-2	1	-5	-2	32	.	.
Cc1ccc(CN2C(=O)CCC2C(=O)NCc2ccc3c(c2)OCO3)cc1 (centres undefined)	2	91*	1	1	-3	-5	-1	4
COc1ccc2nc3ccccc3nc2c1NC(=O)c1ccc(Cl)cc1Cl	38	57*	-4	-8	-50	-4	29	37*

Compound activity (PubChem)
